# Test results published in ChEMBL document CHEMBL2062460, “Disubstituted thiourea derivatives and their activity on CNS: synthesis and biological evaluation” (Eur J Med Chem, 2012).
# Calls of active or inactive are those of the source. The calls are words filed in the database; no cut-off is given here.
# System: Enterococcus hirae
# Experiment: Antibacterial activity against Enterococcus hirae ATCC 10541 after 18 hrs by twofold serial agar dilution technique
# Type: functional
# Conditions: ATCC 10541, 18 h
row,SMILES,MIC [µg/mL]
1,S=C(Nc1ccc(Cl)cc1)Nc1nc[nH]n1,200
2,Fc1ccc(NC(=S)Nc2nc[nH]n2)cc1,400

# System: Staphylococcus aureus
# Experiment: Antibacterial activity against methicillin-susceptible Staphylococcus aureus clinical isolate 372/09 after 18 hrs by twofold serial agar dilution technique
# Type: functional
# Conditions: clinical isolate 372/09, 18 h
# Method in brief: (§1)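 Clinical isolates came from patients in Warsaw Medical University Hospitals and were classed as methicillin-susceptible or -resistant. MIC was determined by twofold serial agar dilution on Mueller–Hinton II agar (CLSI), 3.125–400 µg/mL in agar, with compounds in methanol or DMSO. Inoculum was 10^4 CFU/mL and plates were read after 18 h at 35 °C.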
row,SMILES,MIC [µg/mL]
1,S=C(Nc1ccc(Cl)cc1)Nc1nc[nH]n1,25
2,Fc1ccc(NC(=S)Nc2nc[nH]n2)cc1,50

# System: Staphylococcus aureus
# Experiment: Antibacterial activity against methicillin-susceptible Staphylococcus aureus clinical isolate 267/08 after 18 hrs by twofold serial agar dilution technique
# Type: functional
# Conditions: clinical isolate 267/08, 18 h
# Method in brief: as §1
row,SMILES,MIC [µg/mL]
1,S=C(Nc1ccc(Cl)cc1)Nc1nc[nH]n1,25
2,Fc1ccc(NC(=S)Nc2nc[nH]n2)cc1,50

# System: Staphylococcus epidermidis
# Experiment: Antibacterial activity against Staphylococcus epidermidis ATCC 12228 after 18 hrs by twofold serial agar dilution technique
# Type: functional
# Conditions: ATCC 12228, 18 h
# Method in brief: (§2)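 Twofold serial agar dilution on Mueller–Hinton II agar, following CLSI guidelines. Compounds were dissolved in methanol or DMSO and tested at final agar concentrations of 3.125–400 µg/mL. Final inoculum was 10^4 CFU/mL.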
row,SMILES,MIC [µg/mL]
1,S=C(Nc1ccc(Cl)cc1)Nc1nc[nH]n1,25
2,Fc1ccc(NC(=S)Nc2nc[nH]n2)cc1,25

# System: Staphylococcus aureus
# Experiment: Antibacterial activity against Staphylococcus aureus ATCC 29213 at 400 ug/disc after 18 hrs by disc diffusion method
# Type: functional
# Conditions: ATCC 29213, 18 h, read-out: DIZ
# Method in brief: (§3)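 Disc diffusion per CLSI on Mueller–Hinton II agar; 9 mm paper discs loaded from methanol or DMSO solutions to 400 µg per disc, dried; growth inhibition zone diameter read after 18 h at 35 °C.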
row,SMILES,zone of inhibition at 400 µg/disc [mm]
1,S=C(Nc1ccc(Cl)cc1)Nc1nc[nH]n1,17
2,Fc1ccc(NC(=S)Nc2nc[nH]n2)cc1,11

# System: Staphylococcus aureus
# Experiment: Antibacterial activity against Staphylococcus aureus NCTC 4163 at 400 ug/disc after 18 hrs by disc diffusion method
# Type: functional
# Conditions: NCTC 4163, 18 h, read-out: DIZ
# Method in brief: as §3
row,SMILES,zone of inhibition at 400 µg/disc [mm]
1,S=C(Nc1ccc(Cl)cc1)Nc1nc[nH]n1,23
2,Fc1ccc(NC(=S)Nc2nc[nH]n2)cc1,14

# System: Staphylococcus aureus
# Experiment: Antibacterial activity against methicillin-resistant Staphylococcus aureus clinical isolate 329/08 after 18 hrs by twofold serial agar dilution technique
# Type: functional
# Conditions: clinical isolate 329/08, 18 h
# Method in brief: as §1
row,SMILES,MIC [µg/mL]
1,S=C(Nc1ccc(Cl)cc1)Nc1nc[nH]n1,25
2,Fc1ccc(NC(=S)Nc2nc[nH]n2)cc1,50

# System: Human immunodeficiency virus 1
# Experiment: Antiviral activity against HIV1 infected in human MT4 cells assessed as virus-induced cytopathogenicity after 4 days by MTT assay
# Type: functional, organism-based
# Conditions: Human immunodeficiency virus 1, MT4, 96 h
row,SMILES,EC50 [µM]
1,S=C(Nc1ccc(Cl)cc1)Nc1nc[nH]n1,> 47
2,Fc1ccc(NC(=S)Nc2nc[nH]n2)cc1,> 100

# System: Staphylococcus aureus
# Experiment: Antibacterial activity against methicillin-resistant Staphylococcus aureus clinical isolate 357/09 after 18 hrs by twofold serial agar dilution technique
# Type: functional
# Conditions: clinical isolate 357/09, 18 h
# Method in brief: as §1
row,SMILES,MIC [µg/mL]
1,S=C(Nc1ccc(Cl)cc1)Nc1nc[nH]n1,50
2,Fc1ccc(NC(=S)Nc2nc[nH]n2)cc1,50

# System: Staphylococcus aureus
# Experiment: Antibacterial activity against methicillin-susceptible Staphylococcus aureus clinical isolate 268/08 after 18 hrs by twofold serial agar dilution technique
# Type: functional
# Conditions: clinical isolate 268/08, 18 h
# Method in brief: as §1
row,SMILES,MIC [µg/mL]
1,S=C(Nc1ccc(Cl)cc1)Nc1nc[nH]n1,25
2,Fc1ccc(NC(=S)Nc2nc[nH]n2)cc1,100

# System: Micrococcus luteus
# Experiment: Antibacterial activity against Micrococcus luteus ATCC 9341 at 400 ug/disc after 18 hrs by disc diffusion method
# Type: functional
# Conditions: ATCC 9341, 18 h, read-out: DIZ
# Method in brief: as §3
row,SMILES,zone of inhibition at 400 µg/disc [mm]
1,S=C(Nc1ccc(Cl)cc1)Nc1nc[nH]n1,26
2,Fc1ccc(NC(=S)Nc2nc[nH]n2)cc1,19

# System: Staphylococcus aureus
# Experiment: Antibacterial activity against Staphylococcus aureus ATCC 6538 after 18 hrs by twofold serial agar dilution technique
# Type: functional
# Conditions: ATCC 6538, 18 h
# Method in brief: as §2
row,SMILES,MIC [µg/mL]
1,S=C(Nc1ccc(Cl)cc1)Nc1nc[nH]n1,25
2,Fc1ccc(NC(=S)Nc2nc[nH]n2)cc1,50

# System: Candida albicans
# Experiment: Antifungal activity against Candida albicans ATCC 10231 at 400 ug/disc after 18 hrs by disc diffusion method
# Type: functional, organism-based
# Conditions: not given
# Method in brief: (§4)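 Yeasts tested by disc diffusion (CLSI) on RPMI agar with 2% glucose; 9 mm paper discs bearing 400 µg compound from methanol or DMSO solution; inhibition zone diameter read after 18 h at 35 °C.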
row,SMILES,diameter of the inhibition zone (DIZ)
1,S=C(Nc1ccc(Cl)cc1)Nc1nc[nH]n1,inactive
2,Fc1ccc(NC(=S)Nc2nc[nH]n2)cc1,inactive

# System: Bacillus subtilis
# Experiment: Antibacterial activity against Bacillus subtilis ATCC 6633 after 18 hrs by twofold serial agar dilution technique
# Type: functional
# Conditions: ATCC 6633, 18 h
row,SMILES,MIC [µg/mL]
1,S=C(Nc1ccc(Cl)cc1)Nc1nc[nH]n1,12.5
2,Fc1ccc(NC(=S)Nc2nc[nH]n2)cc1,12.5

# System: Pseudomonas aeruginosa
# Experiment: Antibacterial activity against Pseudomonas aeruginosa ATCC 27853 at 400 ug/disc after 18 hrs by disc diffusion method
# Type: functional, organism-based
# Conditions: not given
# Method in brief: as §3
row,SMILES,diameter of the inhibition zone (DIZ)
1,S=C(Nc1ccc(Cl)cc1)Nc1nc[nH]n1,inactive
2,Fc1ccc(NC(=S)Nc2nc[nH]n2)cc1,inactive

# System: Staphylococcus epidermidis
# Experiment: Antibacterial activity against methicillin-resistant Staphylococcus epidermidis clinical isolate 340/09 after 18 hrs by twofold serial agar dilution technique
# Type: functional
# Conditions: clinical isolate 340/09, 18 h
# Method in brief: as §1
row,SMILES,MIC [µg/mL]
1,S=C(Nc1ccc(Cl)cc1)Nc1nc[nH]n1,12.5
2,Fc1ccc(NC(=S)Nc2nc[nH]n2)cc1,50

# System: Staphylococcus aureus
# Experiment: Antibacterial activity against Staphylococcus aureus ATCC 25923 after 18 hrs by twofold serial agar dilution technique
# Type: functional
# Conditions: ATCC 25923, 18 h
# Method in brief: as §2
row,SMILES,MIC [µg/mL]
1,S=C(Nc1ccc(Cl)cc1)Nc1nc[nH]n1,25
2,Fc1ccc(NC(=S)Nc2nc[nH]n2)cc1,50

# System: Staphylococcus aureus
# Experiment: Antibacterial activity against methicillin-susceptible Staphylococcus aureus clinical isolate 269/08 after 18 hrs by twofold serial agar dilution technique
# Type: functional
# Conditions: clinical isolate 269/08, 18 h
# Method in brief: as §1
row,SMILES,MIC [µg/mL]
1,S=C(Nc1ccc(Cl)cc1)Nc1nc[nH]n1,25
2,Fc1ccc(NC(=S)Nc2nc[nH]n2)cc1,50

# System: Staphylococcus aureus
# Experiment: Antibacterial activity against methicillin-susceptible Staphylococcus aureus clinical isolate 256/08 after 18 hrs by twofold serial agar dilution technique
# Type: functional
# Conditions: clinical isolate 256/08, 18 h
# Method in brief: as §1
row,SMILES,MIC [µg/mL]
1,S=C(Nc1ccc(Cl)cc1)Nc1nc[nH]n1,25
2,Fc1ccc(NC(=S)Nc2nc[nH]n2)cc1,50

# System: Staphylococcus epidermidis
# Experiment: Antibacterial activity against Staphylococcus epidermidis ATCC 12228 at 400 ug/disc after 18 hrs by disc diffusion method
# Type: functional
# Conditions: ATCC 12228, 18 h, read-out: DIZ
# Method in brief: as §3
row,SMILES,zone of inhibition at 400 µg/disc [mm]
1,S=C(Nc1ccc(Cl)cc1)Nc1nc[nH]n1,20
2,Fc1ccc(NC(=S)Nc2nc[nH]n2)cc1,16

# System: Escherichia coli
# Experiment: Antibacterial activity against Escherichia coli NCTC 8196 at 400 ug/disc after 18 hrs by disc diffusion method
# Type: functional, organism-based
# Conditions: not given
# Method in brief: as §3
row,SMILES,diameter of the inhibition zone (DIZ)
1,S=C(Nc1ccc(Cl)cc1)Nc1nc[nH]n1,inactive
2,Fc1ccc(NC(=S)Nc2nc[nH]n2)cc1,inactive

# System: Micrococcus luteus
# Experiment: Antibacterial activity against Micrococcus luteus ATCC 10240 after 18 hrs by twofold serial agar dilution technique
# Type: functional
# Conditions: ATCC 10240, 18 h
row,SMILES,MIC [µg/mL]
1,S=C(Nc1ccc(Cl)cc1)Nc1nc[nH]n1,25
2,Fc1ccc(NC(=S)Nc2nc[nH]n2)cc1,6.25

# System: Staphylococcus epidermidis
# Experiment: Antibacterial activity against methicillin-resistant Staphylococcus epidermidis clinical isolate 317/08 after 18 hrs by twofold serial agar dilution technique
# Type: functional
# Conditions: clinical isolate 317/08, 18 h
# Method in brief: as §1
row,SMILES,MIC [µg/mL]
1,S=C(Nc1ccc(Cl)cc1)Nc1nc[nH]n1,25
2,Fc1ccc(NC(=S)Nc2nc[nH]n2)cc1,50

# System: Candida albicans
# Experiment: Antifungal activity against Candida albicans ATCC 90028 at 400 ug/disc after 18 hrs by disc diffusion method
# Type: functional, organism-based
# Conditions: not given
# Method in brief: as §4
row,SMILES,diameter of the inhibition zone (DIZ)
1,S=C(Nc1ccc(Cl)cc1)Nc1nc[nH]n1,inactive
2,Fc1ccc(NC(=S)Nc2nc[nH]n2)cc1,inactive

# System: Staphylococcus epidermidis
# Experiment: Antibacterial activity against methicillin-resistant Staphylococcus epidermidis clinical isolate 343/09 after 18 hrs by twofold serial agar dilution technique
# Type: functional
# Conditions: clinical isolate 343/09, 18 h
# Method in brief: as §1
row,SMILES,MIC [µg/mL]
1,S=C(Nc1ccc(Cl)cc1)Nc1nc[nH]n1,25
2,Fc1ccc(NC(=S)Nc2nc[nH]n2)cc1,50

# System: Pseudomonas aeruginosa
# Experiment: Antibacterial activity against Pseudomonas aeruginosa ATCC 15442 at 400 ug/disc after 18 hrs by disc diffusion method
# Type: functional, organism-based
# Conditions: not given
# Method in brief: as §3
row,SMILES,diameter of the inhibition zone (DIZ)
1,S=C(Nc1ccc(Cl)cc1)Nc1nc[nH]n1,inactive
2,Fc1ccc(NC(=S)Nc2nc[nH]n2)cc1,inactive
